15 molecules from PubChem BioAssay can be followed below.

Assay [1] is described as follows: reducers of endogenous Her2 protein level, primary screen, SKBR3 breast tumor cells, AlphaScreen, ATP viability (AID 461;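 active = Her2 level under about 52% in both replicate screens, with viability over 70% of control, limit read from the data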;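 for Her2 level: lower value means less Her2 protein in the cells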;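 for viability: percent of carrier control wells set as 100% viability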). Particulars: 18-24 h, measured here: SKBR3 viability, ATP luminescence, at 10 µM. For orientation: Bead proximity is the source of the signal in Alpha formats.
The target of assay [2] is Receptor tyrosine-protein kinase erbB-2 (Homo sapiens) (UniProt P04626). Described as above. As to conditions: 18-24 h, at 10 µM, stronger effect = lower value.
Chain of Receptor tyrosine-protein kinase erbB-2 (Homo sapiens) (P04626 whole entry, looked up): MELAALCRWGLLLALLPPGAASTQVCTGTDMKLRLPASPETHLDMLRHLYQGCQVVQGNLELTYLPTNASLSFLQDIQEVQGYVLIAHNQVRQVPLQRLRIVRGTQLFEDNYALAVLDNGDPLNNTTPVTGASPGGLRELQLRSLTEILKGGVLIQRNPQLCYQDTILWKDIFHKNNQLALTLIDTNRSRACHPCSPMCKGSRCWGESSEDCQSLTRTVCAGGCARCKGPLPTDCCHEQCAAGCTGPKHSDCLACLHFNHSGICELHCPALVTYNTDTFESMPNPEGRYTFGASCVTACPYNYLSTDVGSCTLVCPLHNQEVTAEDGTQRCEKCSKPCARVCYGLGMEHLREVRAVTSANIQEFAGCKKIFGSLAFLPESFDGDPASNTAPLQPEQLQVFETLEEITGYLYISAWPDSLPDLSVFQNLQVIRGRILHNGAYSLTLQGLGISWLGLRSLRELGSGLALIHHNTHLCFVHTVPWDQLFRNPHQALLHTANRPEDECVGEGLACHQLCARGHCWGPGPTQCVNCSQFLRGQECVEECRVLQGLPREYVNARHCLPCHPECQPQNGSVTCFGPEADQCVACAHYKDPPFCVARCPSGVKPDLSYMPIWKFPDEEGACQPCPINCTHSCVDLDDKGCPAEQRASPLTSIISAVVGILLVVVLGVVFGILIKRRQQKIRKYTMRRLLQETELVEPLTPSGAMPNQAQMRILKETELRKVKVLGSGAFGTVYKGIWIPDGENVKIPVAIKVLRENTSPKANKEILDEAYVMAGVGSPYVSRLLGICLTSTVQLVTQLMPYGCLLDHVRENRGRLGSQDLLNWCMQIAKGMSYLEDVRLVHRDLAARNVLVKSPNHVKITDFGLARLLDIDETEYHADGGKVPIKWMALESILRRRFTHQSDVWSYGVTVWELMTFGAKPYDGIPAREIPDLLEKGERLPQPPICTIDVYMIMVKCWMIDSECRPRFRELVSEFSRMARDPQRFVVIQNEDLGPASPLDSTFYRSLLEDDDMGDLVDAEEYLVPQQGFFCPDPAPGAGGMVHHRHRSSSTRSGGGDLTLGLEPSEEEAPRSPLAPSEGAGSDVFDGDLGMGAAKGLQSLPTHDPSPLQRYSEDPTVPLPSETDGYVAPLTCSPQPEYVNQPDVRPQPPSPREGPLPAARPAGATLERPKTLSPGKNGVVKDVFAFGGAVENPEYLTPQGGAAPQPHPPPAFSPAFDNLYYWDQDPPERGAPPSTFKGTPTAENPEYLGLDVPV
Assay [3] is described as follows: SK-BR-3 cell growth inhibitors, pilot screen, 24 h, human (AID 572).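 Note: compound exposure lasted between 18 and 24 h rather than exactly 24 h; 100% = carrier-treated control wells.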 Particulars: SK-BR-3 viability, CellTiter-Glo luminescence, at 10 µM, stronger effect = lower value.
Assay [4] is described as follows: HUVEC growth inhibition – cell-based, human, primary screen (AID 575;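 active = viability at or below 30% in both replicate assays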;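 note: 100% = median of untreated cell wells with 0.1% DMSO on each plate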). As to conditions: HUVEC proliferation, CellTiter-Glo luminescence, 72 h; at 10 µM; stronger effect = lower value. In short, it runs like this: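 Test system – primary HUVEC, no more than 12 passages · Dosing – one dose, 10 µM final, 0.1% DMSO · Times – 72 h treatment at 37 °C · Measured by – ATP-based CellTiter-Glo luminescent read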

The nature of assay [5]: growth inhibitors of H69AR lung tumor, primary screen, human, duplicate replicates (AID 580;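 active = viability at or under a set limit in both replicates, limit being median viability minus 3 SD, cut at about 48% in these data, passing the limit was not always enough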;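 note: 100% = mean luminescence of untreated wells and 0% = no signal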). Particulars: H69AR lung tumor cells viability, ATP luminescence, 72 h; at 10 µM; stronger effect = lower value.
The nature of assay [6]: reversal of MRP1-mediated doxorubicin resistance, pilot screen, H69AR cells, doxorubicin co-treatment (AID 601;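 active = viability loss from added drug above about 55%, and viability with drug at most 40%, in both replicates, limit read from the data, passing the limit was not always enough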). As to conditions: CellTiter-Glo, 72 h, at 10 µM; for differential viability (reversal): stronger effect = higher value. In general terms: Cellular ATP, detected with luciferase, serves as a proxy for viable cell number.
The nature of assay [7]: 384-well plate pilot, post-Golgi transport modulator project, inhibition of yeast transport mutant growth (AID 636; in the data active = inhibition above about 31%). As to conditions: absorbance 615 nm, about 18 h, stronger effect = higher value.
Assay [8] in a line: growth suppression of yeast trafficking mutant, preliminary HTS, modulators of trafficking downstream of Golgi apparatus project, 1536-format plate, OD 615 nm (AID 637; in the data active = inhibition above about 30%). As to conditions: yeast transport mutant growth, absorbance 615 nm, 18 h; stronger effect = higher value.
Where [9] appears, read: H69AR cells + 2 uM doxorubicin, measured here: viability with 2 uM doxorubicin, stronger effect = lower value.
Setting [10] is: H69AR cells, compound alone cytotoxicity.

Calls of active or inactive are those of the source.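 Rule for the calls, unless noted: active = viability at or below 10% of carrier control in both of two separate runs; inconclusive = viability at or below 10% in only one of the two runs; inactive = the rest.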

Consider `N#Cc1c(NC(=O)CSc2nnnn2C2CCCC2)sc2c1CCCC2`, for which the viability (in general, a read-out of living cells in per cent, often relative to untreated cells) was 82.5% in assay [1]; 82.5% (inactive) in assay [3]; 94.6% (inactive) in assay [4]; 69.9% (inactive) in assay [5]; 68.2% in assay [6] (setting [9]); 69.9% in assay [6] (setting [10]). In assay [2], the Her2 level is 85% (inactive). In addition, the differential viability (reversal) in assay [6] (H69AR cells + 2 uM doxorubicin) was 1.64% (inactive). Besides, the values for the inhibition in assay [7] and in assay [8] were -0.53% (inactive) and 0.16% (inactive), respectively.
For `O=C(c1ccc2c(c1)[nH]c(=S)n1c3ccccc3nc21)N1CCN(c2ncccn2)CC1`, the viability is 100% in assay [1]; 100% (inactive) in assay [3]; 88.7% (inactive) in assay [4]; 96.3% (inactive) in assay [5]; 90.8% in assay [6] (setting [9]); 96.3% in assay [6] (setting [10]). For the same molecule, in assay [2], the Her2 level was 82% (inactive). For the same molecule, the differential viability (reversal) in assay [6] (H69AR cells + 2 uM doxorubicin) is 5.5% (inactive). The results for the inhibition in assay [7] and in assay [8] were -3.95% (inactive) and 3.67% (inactive), respectively.
On to `Cc1ccc(S(=O)(=O)CCc2nnc(NC(=O)c3cnccn3)s2)cc1`, for which the viability in assay [1] is 97.5%; in assay [3], 97.5% (inactive); in assay [4], 116% (inactive); in assay [5] it was 99.6% (inactive); in assay [6] (setting [9]), 97.6%; in assay [6] (setting [10]) it was 99.6%. Further, in assay [2], the Her2 level was 87% (inactive). For the same molecule, the differential viability (reversal) in assay [6] (H69AR cells + 2 uM doxorubicin) was 1.94% (inactive). The values for the inhibition in assay [7] and in assay [8] were -4.13% (inactive) and 3.93% (inactive), respectively.
Regarding `O=C(NC1CCN(Cc2nnnn2CCc2ccccc2)CC1)c1ccccc1F`, the viability in assay [1] was 81.5%; in assay [3] it was 81.5% (inactive); in assay [4], 85.4% (inactive); in assay [5] it was 86.5% (inactive); in assay [6] (setting [9]) it was 98.3%; in assay [6] (setting [10]), 86.5%. In addition, in assay [2], the Her2 level is 96% (inactive). Further, the differential viability (reversal) in assay [6] (H69AR cells + 2 uM doxorubicin) was -11.7% (inactive). Moreover, the values for the inhibition in assay [7] and in assay [8] were 0.13% (inactive) and -0.5% (inactive), respectively.
Turning to `CC(C(=O)c1ccccc1)n1cnc2ccccc2c1=O` (stereo not given), the viability in assay [1] was 94.5%; in assay [3] it was 94.5% (inactive); in assay [4] it was 86.6% (inactive); in assay [5] it was 89.6% (inactive); in assay [6] (setting [9]), 80.5%; in assay [6] (setting [10]), 89.6%. The Her2 level in assay [2] is 87% (inactive). Further, the differential viability (reversal) in assay [6] (H69AR cells + 2 uM doxorubicin) was 9.12% (inactive). Also, the inhibition (commonly the drop in the measured response relative to a control, in per cent) in assay [7] was -5.73% (inactive); in assay [8] it was 2.42% (inactive).
For the molecule `CCOc1ccc(NC(=O)CN(C)CC(=O)NC2CCCc3ccccc32)cc1OCC` (stereo not given), the viability in assay [1] was 83%; in assay [3], 83% (inactive); in assay [4], 100% (inactive); in assay [5], 89.9% (inactive); in assay [6] (setting [9]) it was 97.3%; in assay [6] (setting [10]), 89.9%. In addition, the Her2 level in assay [2] was 88.5% (inactive). Moreover, the differential viability (reversal) in assay [6] (H69AR cells + 2 uM doxorubicin) was -7.38% (inactive). Also, the inhibition in assay [7] was -0.38% (inactive); in assay [8], 0.33% (inactive).
With `COC(=O)c1ccc(CNC(=O)COc2ccccc2Br)o1`, the viability in assay [1] is 93%; in assay [3], 93% (inactive); in assay [4] it was 100% (inactive); in assay [5], 103% (inactive); in assay [6] (setting [9]) it was 87.6%; in assay [6] (setting [10]), 103%. For the same molecule, in assay [2], the Her2 level was 108% (inactive). In addition, the differential viability (reversal) in assay [6] (H69AR cells + 2 uM doxorubicin) was 15% (inactive). The inhibition in assay [7] is -3.33% (inactive); in assay [8] it was -10% (inactive).
Consider `O=C(C1CCC(N2C(=O)C3CC=CCC3C2=O)CC1)N1CCCCC1` (stereo not given), for which the viability in assay [1] was 75.5%; in assay [3], 75.5% (inactive); in assay [4] it was 96.3% (inactive); in assay [5], 91.8% (inactive); in assay [6] (setting [9]), 83.7%; in assay [6] (setting [10]), 91.8%. Further, in assay [2], the Her2 level is 113% (inactive). In addition, the differential viability (reversal) in assay [6] (H69AR cells + 2 uM doxorubicin) is 8.11% (inactive). The inhibition was 0.64% (inactive) in assay [7] and -5.83% (inactive) in assay [8].
Take `CCN(CC)S(=O)(=O)c1ccc2c(c1)c(=O)c(C(=O)NCCOC)cn2C`: the viability in assay [1] was 88.5%; in assay [3], 88.5% (inactive); in assay [4], 101% (inactive); in assay [5], 83.1% (inactive); in assay [6] (setting [9]), 95.6%; in assay [6] (setting [10]) it was 83.1%. The Her2 level in assay [2] is 99.5% (inactive). The differential viability (reversal) in assay [6] (H69AR cells + 2 uM doxorubicin) is -12.5% (inactive). Also, the inhibition is -5.95% (inactive) in assay [7] and -5.5% (inactive) in assay [8].
With `COc1ccc2c(c1)Sc1ccccc1N2CCN(C)C`, the viability in assay [1] is 88.5%; in assay [3], 88.5% (inactive); in assay [4], 59.1% (inactive); in assay [5], 68.8% (inactive); in assay [6] (setting [9]) it was 72.3%; in assay [6] (setting [10]), 68.8%. Also, the Her2 level in assay [2] is 86.5% (inactive). In addition, the differential viability (reversal) in assay [6] (H69AR cells + 2 uM doxorubicin) is -3.43% (inactive). The inhibition was -5.39% (inactive) in assay [7] and -6.29% (inactive) in assay [8].
For `N#CC1=C(SCC(=O)NC2CCCCC2)NC(=O)CC1c1ccco1` (stereo not given), the viability in assay [1] was 113%; in assay [3], 113% (inactive); in assay [4], 74.8% (inactive); in assay [5] it was 30.6% (active); in assay [6] (setting [9]) it was 83.1%; in assay [6] (setting [10]), 30.6%. The Her2 level in assay [2] is 98% (inactive). Moreover, in assay [6] (H69AR cells + 2 uM doxorubicin), the differential viability (reversal) was -52.5% (inactive). The values for the inhibition in assay [7] and in assay [8] were -6.53% (inactive) and 0.97% (inactive), respectively.
Turning to `Cc1ccc2nc(NC(=O)C3CCCN(S(=O)(=O)c4cnc[nH]4)C3)sc2c1` (stereo not given), the viability in assay [1] was 96.5%; in assay [3], 96.5% (inactive); in assay [4], 98% (inactive); in assay [5] it was 81.9% (inactive); in assay [6] (setting [9]) it was 90.9%; in assay [6] (setting [10]) it was 81.9%. The Her2 level in assay [2] was 92% (inactive). For the same molecule, the differential viability (reversal) in assay [6] (H69AR cells + 2 uM doxorubicin) is -9.05% (inactive). Moreover, the inhibition was -2.67% (inactive) in assay [7] and -3.11% (inactive) in assay [8].
In the case of `COc1ccc(-c2nnc(SCC(=O)Nc3ccc(Cl)cc3)n2C)cc1`, the viability in assay [1] was 82.5%; in assay [3] it was 82.5% (inactive); in assay [4], 92.8% (inactive); in assay [5], 90.2% (inactive); in assay [6] (setting [9]), 82.2%; in assay [6] (setting [10]) it was 90.2%. The Her2 level in assay [2] was 104% (inactive). In assay [6] (H69AR cells + 2 uM doxorubicin), the differential viability (reversal) was 8% (inactive). Further, the inhibition was -0.93% (inactive) in assay [7] and -9.21% (inactive) in assay [8].
Consider `OC(CNCC1COc2ccccc2O1)COCc1cccs1` (stereo not given), for which the viability in assay [1] is 98%; in assay [3], 98% (inactive); in assay [4] it was 87.5% (inactive); in assay [5] it was 83.1% (inactive); in assay [6] (setting [9]) it was 82.1%; in assay [6] (setting [10]) it was 83.1%. Besides, in assay [2], the Her2 level was 89.5% (inactive). Moreover, in assay [6] (H69AR cells + 2 uM doxorubicin), the differential viability (reversal) is 0.95% (inactive). Moreover, the results for the inhibition in assay [7] and in assay [8] were -2.08% (inactive) and -7.94% (inactive), respectively.
Take `O=C(NCCc1c[nH]c2ccccc12)c1ccc(S(=O)(=O)NCc2ccco2)cc1`: the viability in assay [1] is 93.5%; in assay [3], 93.5% (inactive); in assay [4], 60.2% (inactive); in assay [5], 65.6% (inactive); in assay [6] (setting [9]), 77.5%; in assay [6] (setting [10]) it was 65.6%. Further, the Her2 level in assay [2] was 83.5% (inactive). The differential viability (reversal) in assay [6] (H69AR cells + 2 uM doxorubicin) was -11.9% (inactive). Besides, the inhibition was -1.82% (inactive) in assay [7] and -5.4% (inactive) in assay [8].
